Results on 1 compound are retold here after ChEMBL document CHEMBL4184106, “Discovering alkylamide derivatives of bexarotene as new therapeutic agents against triple-negative breast cancer” (Bioorg Med Chem Lett, 2018).

Series [1] concerns MCF7. The experiment in a line: Inhibition of mammosphere formation in human MCF7 cells assessed as ratio of C-Myc to beta actin level at 5 uM by Western blot analysis (Rvb= 1). In kind it is functional. In a few lines: (§1)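 Post-treatment cell lysates were probed by Western blot for CSC markers, with β-actin as the loading control. Band densitometry was normalized to DMSO-treated samples.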

For series [2], the system named is MCF7. As to the kind of experiment: Cytotoxicity against human MCF7 cells assessed as reduction in cell viability at 5 uM by MTT assay. Type of series: functional. (Formazan colour is commonly taken as a measure of viable cells.)
The test system of series [3] is MDA-MB-231. The experiment in a line: Cytotoxicity against human MDA-MB-231 cells assessed as reduction in cell viability at 5 uM by MTT assay. Type of series: functional.
The subject of series [4] is BT-549. As to the kind of experiment: Cytotoxicity against human BT549 cells assessed as reduction in cell viability at 5 uM by MTT assay. Type of series: functional.
In series [5] the test system is MCF-10A. As to the kind of experiment: Cytotoxicity against human MCF10A cells assessed as reduction in cell viability by MTT assay. In kind it is cell-based.
Series [6] has as its system BT-549. The experiment in a line: Induction of apoptosis in human BT549 cells assessed as ratio of cleaved caspase-9 to beta-actin level at 5 uM by western blot analysis (reference value: 1). Type of series: functional. (In general: Immunoblotting shows a protein as a band on a membrane.)
Series [7] deals with MDA-MB-231. The experiment in a line: Inhibition of colony formation in human MDA-MB-231 cells at 2 uM supplemented with fresh medium containing compound every 3 days for 10 days by microscopic method based soft agar colony formation assay relative to control. Type of series: functional.
Series [8] concerns MCF7. As to the kind of experiment: Down regulation of Nanog expression in human MCF7 cells at 5 uM by Western blot analysis. Type of series: functional. An outline of the steps: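 MCF-7 cells were treated and lysates probed by Western blot for CSC-related markers, with β-actin as loading control. Band densitometry was normalized to DMSO-treated samples.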
Series [9] deals with MCF7. As to the kind of experiment: Inhibition of mammosphere formation in human MCF7 cells assessed as ratio of KLF4 to beta actin level at 5 uM by Western blot analysis (Rvb= 1). In kind it is functional. In a few lines:
as §1

In series [10] the test system is MCF7. As to the kind of experiment: Inhibition of mammosphere formation in human MCF7 cells assessed as ratio of Nanog to beta actin level at 5 uM by Western blot analysis (Rvb= 1). In kind it is functional. In a few lines: as §1
The test system of series [11] is MCF7. As to the kind of experiment: Inhibition of mammosphere formation in human MCF7 cells assessed as ratio of Sox2 to beta actin level at 5 uM by Western blot analysis (Rvb= 1). In kind it is functional. An outline of the steps: as §1
Series [12] relates to BT-549. As to the kind of experiment: Inhibition of mammosphere formation in human BT549 cells assessed as ratio of C-Myc to beta actin level at 5 uM by Western blot analysis (Rvb= 1). Type of series: functional.
Series [13] concerns BT-549. As to the kind of experiment: Effect on epithelial-mesenchymal transition in human BT549 cells assessed as ratio of slug to beta-actin level at 5 uM by Western blot analysis (reference value: 1). Type of series: functional.
Series [14] concerns MDA-MB-231. As to the kind of experiment: Effect on beta-catenin translocation in cytosolic fraction of human MDA-MB-231 cells assessed as ratio of beta-catenin to beta-actin level at 5 uM by Western blot analysis (reference value: 1). In kind it is functional.
Series [15] has as its system BT-549. The experiment in a line: Effect on beta-catenin translocation in cytosolic fraction of human BT549 cells assessed as ratio of beta-catenin to beta-actin level at 5 uM by Western blot analysis (reference value: 1). Type of series: functional.

Structures are written as SMILES.

Turning to `C=C(c1ccc(C(=O)NCCN2CCCC2)cc1)c1cc2c(cc1C)C(C)(C)CCC2(C)C`, the Ratio is 0.8 in [1]; 2.1 in series [6]; 0.7 in series [9]; 0.8 in [10]; 0.4 in series [11]; 0.8 in series [12]. Further, the Ratio in series [13] amounted to 0.7; in series [14], 2.1; in series [15] it was 2.4. Further, the Activity in series [2] is given as 40%; in series [3] it was 60%; in [4] it was 60%; in series [5], “Non-Toxic”; in series [8], 20%. Further, the “inhibition (INH)” value in series [7] amounted to 90%.
